The values below come from ChEMBL document CHEMBL4382263, “Spirostaphylotrichin X from a Marine-Derived Fungus as an Anti-influenza Agent Targeting RNA Polymerase PB2” (J Nat Prod, 2018).

This experiment relates to Influenza A virus. In words: Antiviral activity against Influenza A virus H5N1 pseudovirus harboring IAV (A/Thailand/Kan353/2004(H5N1))-HA/IAV (A/Thailand/Kan353/2004(H5N1))-NA/HIV core plasmids infected in MDCK cells assessed as pseudovirus neutralization incubated for 30 mins with virus followed by viral infection and measured after 48 hrs by luciferase reporter gene assay. Type of experiment: functional, organism-based. The procedure, abridged: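 Pseudovirus incubated with varying compound concentrations for 30 min at 37 °C, then added to MDCK cells for 48 h. Lysates read for luciferase activity; VSV-G pseudovirus run as control.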
(In general: Reporter assays use an easily measured gene product as a stand-in for the process of interest.)

SMILES strings stand for the structures. Calls of active or inactive are those of the source. The calls are words filed in the database; no cut-off is given here.

`CC/C=C1/C=CC(=O)[C@@H](O)[C@]12C(=O)N(OC)[C@@](C)(OC)[C@@H]2O`: the outcome was inactive.
